4 compounds from ChEMBL document CHEMBL1135916, “Design, synthesis, and structure-activity relationship of pyridyl imidazolidinones: a novel class of potent and selective human enterovirus 71 inhibitors” (J Med Chem, 2002) can be followed below.

The nature of series [1]: Cytotoxicity against human normal skin fibroblast (D551) cells. Type of series: cell-based. Particulars: D551 normal skin fibroblast cells. Summed up: (§1)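 Test compound at various concentrations added to D551 (human normal skin fibroblast), WI38 (human normal lung fibroblast) or RD cells; incubated 96 h at 37 °C; cells harvested and viable cells counted by trypan blue staining. Triplicate, at least twice.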

In series [2] the test system is Coxsackievirus. The experiment in a line: Inhibition concentration against coxsackie virus A10. In kind it is functional, organism-based. In a few lines:
(§2)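 Plaque reduction on Vero cell monolayers infected to give about 50-100 plaques per monolayer in virus control; test compound diluted into agar-medium overlay; 96 h at 35 °C, crystal violet staining, plaques counted. […] Triplicate well means, at least two experiments.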

In series [3] the test system is Coxsackievirus. The experiment in a line: Inhibition concentration against coxsackie virus A16. Type of series: functional, organism-based. In a few lines:
as §2

Series [4] relates to Coxsackievirus. Nature of the series: Inhibition concentration against coxsackie virus A24. Type of series: functional, organism-based. In a few lines: as §2
Series [5] concerns Coxsackievirus. The experiment in a line: Inhibition concentration against coxsackie virus A9. Type of series: functional, organism-based. Summed up: as §2
The test system of series [6] is Coxsackievirus. The experiment in a line: Inhibition concentration against coxsackie virus B1. Type of series: functional, organism-based. Summed up: as §2
Series [7] has as its system Coxsackievirus. The experiment in a line: Inhibition concentration against coxsackie virus B2. Type of series: functional, organism-based. Summed up: as §2
The test system of series [8] is Coxsackievirus. The experiment in a line: Inhibition concentration against coxsackie virus B3. Type of series: functional, organism-based. Summed up: as §2
Series [9] relates to Coxsackievirus. The experiment in a line: Inhibition concentration against coxsackie virus B4. In kind it is functional, organism-based. Summed up:
as §2

Series [10] has as its system Coxsackievirus. The experiment in a line: Inhibition concentration against coxsackie virus B5. Type of series: functional, organism-based. In a few lines: as §2
The subject of series [11] is Coxsackievirus. The experiment in a line: Inhibition concentration against coxsackie virus B6. Type of series: functional, organism-based. In a few lines:
as §2

Series [12] deals with Enterovirus. The experiment in a line: Inhibition concentration against echovirus 29. Type of series: functional, organism-based. In a few lines:
as §2

Series [13] has as its system Enterovirus. Nature of the series: Inhibition concentration against echovirus 9. In kind it is functional, organism-based. Summed up: as §2
The test system of series [14] is Enterovirus. The experiment in a line: Inhibition Concentration against enterovirus 68. Type of series: functional, organism-based. Summed up: as §2
For series [15], the system named is Enterovirus. Nature of the series: Inhibition concentration against EV-71 (1743) genotype B. In kind it is functional, organism-based. In a few lines:
as §2

The test system of series [16] is Enterovirus. The experiment in a line: Inhibition concentration against EV-71 (2086) genotype C. Type of series: functional, organism-based. In a few lines:
as §2

Series [17] deals with Enterovirus. The experiment in a line: Inhibition concentration against EV-71 (2231) genotype C. In kind it is functional, organism-based. In a few lines: as §2
Series [18] relates to Enterovirus. Nature of the series: Inhibition concentration against EV-71 (BrCR) genotype A. In kind it is functional, organism-based. Summed up:
as §2

Another series deals with Human alphaherpesvirus 2. Nature of the series: Inhibition concentration against herpes simplex virus. Type of series: functional, organism-based. Summed up: as §2
The test system of a further series is Enterovirus A71. Nature of the series: Inhibition concentration against EV-71. Type of series: functional, organism-based. Particulars: Enterovirus A.
Series [19] deals with unidentified influenza virus. The experiment in a line: Inhibition concentration against influenza A (WSN). Type of series: functional, organism-based. In a few lines: (§3)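 Plaque reduction assay on Vero cell monolayers. Virus was added at a dose giving about 50-100 plaques per monolayer in virus controls. Compound was diluted into the agar-medium overlay, tested up to 25 µM. Plates were incubated 96 h at 35 °C, stained with crystal violet, and plaques counted.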

Series [20] concerns unidentified influenza virus. The experiment in a line: Inhibition concentration against influenza B […]. In kind it is functional, organism-based. Summed up: as §3
Series [21] has as its system Enterovirus. Nature of the series: Inhibition concentration against human rhinovirus 14. In kind it is functional, organism-based. Summed up:
as §2

The test system of series [22] is Enterovirus. The experiment in a line: Inhibition concentration against human rhinovirus 2. Type of series: functional, organism-based. Summed up:
as §2

Series [23] can be described thus: (§4) Cytotoxicity against human rhabdomyosarcoma (RD) cells. Type of series: functional. Particulars: Homo sapiens, RD.
Series [24] is described as follows: Cytotoxicity against human normal skin fibroblast (W138) cells. In kind it is cell-based. Particulars: W138 normal skin fibroblast cells. In a few lines: as §1
The nature of series [25]: Selectivity index (D551/EV71) of the compound. In kind it is functional.
Series [26] is described as follows: Selectivity index (RD/EV71) of the compound. In kind it is functional.
Series [27] can be described thus: Selectivity index (W138/EV71) of the compound. In kind it is functional.
A short description of series [28]: as §4. In kind it is functional. In a few lines:
as §1

Series [29] is described as follows: selectivity index of the compound. In kind it is functional.

With `O=C1N(CCCCCCOc2ccc(C(F)(F)F)cc2)CCN1c1ccncc1`, the results for the CC50 in series [1], in series [23] and in [24] were 55 µM, above 25 µM and 36 µM, respectively. Further, the IC50 (usually the concentration that inhibits the measured activity by half) in the series with Coxsackievirus [2] is 15.7 µM; with Coxsackievirus [3] it was above 25 µM; in the series with Coxsackievirus [4] it was 0.47 µM; with Coxsackievirus [5], 1.44 µM; with Coxsackievirus [6] it was 5.6 µM; with Coxsackievirus [7], above 25 µM. Moreover, the IC50 in the series with Coxsackievirus [8] is above 25 µM; with Coxsackievirus [9], above 25 µM; in the series with Coxsackievirus [10], above 25 µM; in the series with Coxsackievirus [11], above 25 µM; in the series with Enterovirus [12], above 25 µM; in the series with Enterovirus [13], 2.61 µM. For the same compound, the IC50 in the series on Enterovirus [14] is 4.67 µM; in the series with Enterovirus [15], 0.75 µM; with Enterovirus [16] it was 0.51 µM; in the series with Enterovirus [17], 1.35 µM; in the series on Enterovirus [18], 1.37 µM; with Human alphaherpesvirus 2, above 25 µM. The IC50 with Enterovirus A71 is 0.58 µM; in series [19], above 25 µM; in series [20], above 25 µM; in the series on Enterovirus [21], above 12.5 µM; in the series on Enterovirus [22], above 25 µM. Moreover, the Selectivity index is 108 in series [25], above 43 in [26] and 71 in [27].
`O=C1N(CCCCCCOc2ccc(Br)cc2)CCN1c1ccncc1`: the CC50 (as a rule, the concentration giving 50% cytotoxicity) in series [1] was 46 µM; in series [23], above 25 µM; in series [24], 50 µM. For the same compound, the IC50 in the series with Coxsackievirus [2] was 5.88 µM; in the series with Coxsackievirus [3] it was above 25 µM; in the series on Coxsackievirus [4], 0.55 µM; with Coxsackievirus [5], 0.77 µM; in the series with Coxsackievirus [6], 5.1 µM; in the series on Coxsackievirus [7], above 25 µM. Also, the IC50 in the series with Coxsackievirus [8] was above 25 µM; with Coxsackievirus [9] it was above 25 µM; in the series on Coxsackievirus [10], above 25 µM; with Coxsackievirus [11], above 25 µM; in the series with Enterovirus [12], above 25 µM; in the series with Enterovirus [13], 2.82 µM. For the same compound, the half-maximal inhibitory concentration (IC50) was 2.13 µM in the series on Enterovirus [14]; 0.6 µM with Enterovirus [15]; 0.31 µM with Enterovirus [16]; 1.15 µM in the series with Enterovirus [17]; 1.26 µM in the series on Enterovirus [18]; above 25 µM in the series on Human alphaherpesvirus 2. Besides, the concentration for half-maximal inhibition (IC50) in the series with Enterovirus A71 is 0.35 µM; in series [19], above 25 µM; in series [20] it was above 25 µM; in the series with Enterovirus [21] it was 11.6 µM; in the series on Enterovirus [22], above 25 µM. The Selectivity index in series [25] is 148; in [26] it was above 71; in series [27], 161.
`O=C1N(CCCCCOc2ccc(Br)cc2)CCN1c1ccncc1`: the half-maximal cytotoxic concentration (CC50) is 50 µM in series [1], above 25 µM in series [28] and 65 µM in [24]. Moreover, the half-inhibitory concentration (IC50) with Enterovirus A71 was determined as 0.5 µM. Also, the Selectivity index in series [25] is 100; in [26] it was above 50; in series [27] it was 130.
Turning to `O=C1N(CCCCCCOc2ccc(-c3cccs3)cc2)CCN1c1ccncc1`, the CC50 in [1] was 46 µM; in [28], above 25 µM; in [24], 60 µM. Half-maximal inhibition with Enterovirus A71 (IC50) was put at 0.3 µM. Further, the Selectivity index in series [25] is 153; in series [26], above 83; in [29] it was 200.
